{"source": "ChEMBL document CHEMBL4732220", "about": "“Design, synthesis and biological evaluation of mono- and bisquinoline methanamine derivatives as potential antiplasmodial agents” (Bioorg Med Chem Lett, 2021)", "data": [{"test_system": "Plasmodium falciparum", "experiment": "Antimalarial activity against synchronized ring stage chloroquine-sensitive Plasmodium falciparum assessed as parasite growth inhibition incubated for 48 hrs in presence of 10% human plasma by hypoxanthine assay", "type": "functional, organism-based", "conditions": "not given", "units": {"IC50": "nM"}, "values": [{"smiles": "Clc1ccc2nc(Cl)c(CN(c3ccccc3)c3nnc(-c4ccccc4)o3)cc2c1", "IC50": 89}, {"smiles": "C=C[C@H]1CN2CC[C@H]1C[C@H]2[C@H](O)c1ccnc2ccc(OC)cc12", "note": "[QUININE]", "IC50": 826}]}, {"test_system": "not listed separately", "experiment": "Cytotoxicity against human HeLa cells assessed as cell viability at 20 uM relative to control", "type": "cell-based", "conditions": "read-out: Activity", "in_short": "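Mammalian HeLa cells incubated with test compound at a single 20 µM concentration. Read-out is the percentage of viable cells remaining after incubation.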", "units": {"viability at 20 µM": "%"}, "values": [{"smiles": "COc1nc2cc(C)cc(C)c2cc1CNCc1ccncc1", "viability at 20 µM": 60.7}, {"smiles": "COc1ccc2nc(Cl)c(CN(Cc3cccs3)Cc3cc4cc(C)ccc4nc3OC)cc2c1", "viability at 20 µM": 103}, {"smiles": "Cc1ccc2nc(Cl)c(CN(Cc3cccnc3)Cc3cc4c(C)cc(C)cc4nc3Cl)cc2c1", "viability at 20 µM": 80.3}, {"smiles": "COc1nc2ccccc2cc1CN(Cc1cccnc1)Cc1cc2cc(C)ccc2nc1Cl", "viability at 20 µM": 98.3}, {"smiles": "COc1ccc2nc(OC)c(CNCc3cccs3)cc2c1", "viability at 20 µM": 93.2}, {"smiles": "COc1nc2cc(C)cc(C)c2cc1CN(Cc1cccs1)Cc1cc2cc(C)ccc2nc1Cl", "viability at 20 µM": 86}, {"smiles": "Fc1ccc2nc(Cl)c(CN(Cc3ccccn3)Cc3cc4cc(F)ccc4nc3Cl)cc2c1", "viability at 20 µM": 98.7}, {"smiles": "COc1ccc2nc(OC)c(CN(Cc3cccs3)Cc3cc4cc(C)ccc4nc3Cl)cc2c1", "viability at 20 µM": 99.2}, {"smiles": "COc1nc2ccccc2cc1CN(Cc1ccccn1)Cc1cc2ccccc2nc1OC", "viability at 20 µM": 89}, {"smiles": "COc1nc2ccccc2cc1CNCc1ccccn1", "viability at 20 µM": 44.3}, {"smiles": "COc1nc2ccc(F)cc2cc1CN(Cc1cccs1)Cc1cc2cc(C)ccc2nc1Cl", "viability at 20 µM": 95.2}, {"smiles": "COc1nc2ccc(F)cc2cc1CNCc1cccnc1", "viability at 20 µM": 97.2}, {"smiles": "COc1nc2ccc(Cl)cc2cc1CNCc1cccnc1", "viability at 20 µM": 100}, {"smiles": "COc1nc2cc(C)cc(C)c2cc1CN(Cc1cccnc1)Cc1cc2cc(C)ccc2nc1Cl", "viability at 20 µM": 77.6}, {"smiles": "COc1nc2ccccc2cc1CNCc1ccncc1", "viability at 20 µM": 69.9}, {"smiles": "COc1nc2ccc(C)cc2cc1CN(Cc1cccs1)Cc1cc2cc(C)ccc2nc1Cl", "viability at 20 µM": 87.9}, {"smiles": "COc1nc2ccccc2cc1CN(Cc1ccco1)Cc1cc2cc(C)ccc2nc1Cl", "viability at 20 µM": 84.4}, {"smiles": "COc1nc2cc(C)cc(C)c2cc1CN(Cc1ccccn1)Cc1cc2c(C)cc(C)cc2nc1OC", "viability at 20 µM": 90.1}, {"smiles": "COc1nc2ccc(F)cc2cc1CNCc1cccs1", "viability at 20 µM": 93.5}, {"smiles": "COc1nc2ccc(C)cc2cc1CN(Cc1ccccn1)Cc1cc2cc(C)ccc2nc1OC", "viability at 20 µM": 93.3}, {"smiles": "Clc1nc2ccccc2cc1CNCc1ccncc1", "viability at 20 µM": 73.7}, {"smiles": "COc1nc2ccccc2cc1CNCc1ccco1", "viability at 20 µM": 88.9}, {"smiles": "COc1ccc2nc(Cl)c(CN(Cc3cccs3)Cc3cc4c(C)cc(C)cc4nc3OC)cc2c1", "viability at 20 µM": 85.4}, {"smiles": "COc1nc2ccc(C)cc2cc1CNCc1cccnc1", "viability at 20 µM": 99.5}, {"smiles": "Cc1ccc2nc(Cl)c(CN(Cc3ccccn3)Cc3cc4cc(C)ccc4nc3Cl)cc2c1", "viability at 20 µM": 93}, {"smiles": "Clc1nc2ccccc2cc1CNCc1ccccn1", "viability at 20 µM": 65.6}, {"smiles": "COc1nc2ccc(C)cc2cc1CNCc1cccs1", "viability at 20 µM": 99.7}, {"smiles": "COc1nc2cc(C)cc(C)c2cc1CNCc1ccccn1", "viability at 20 µM": 56.7}, {"smiles": "COc1nc2ccccc2cc1CNCc1cccnc1", "viability at 20 µM": 89.9}, {"smiles": "COc1ccc2nc(OC)c(CNCc3cccnc3)cc2c1", "viability at 20 µM": 100}, {"smiles": "COc1nc2cc(C)cc(C)c2cc1CNCc1cccnc1", "viability at 20 µM": 76.7}, {"smiles": "COc1nc2ccc(F)cc2cc1CN(Cc1cccnc1)Cc1cc2cc(C)ccc2nc1Cl", "viability at 20 µM": 92.6}, {"smiles": "Oc1ccc2nc(Cl)c(CN(Cc3ccccn3)Cc3cc4cc(O)ccc4nc3Cl)cc2c1", "viability at 20 µM": 88.8}, {"smiles": "COc1nc2ccccc2cc1CNCc1cccs1", "viability at 20 µM": 89.9}, {"smiles": "COc1nc2ccccc2cc1CN(Cc1ccccn1)Cc1cc2ccccc2nc1Cl", "viability at 20 µM": 89.9}, {"smiles": "Cc1cc(C)c2cc(CNCc3cccnc3)c(Cl)nc2c1", "viability at 20 µM": 77.2}, {"smiles": "COc1ccc2nc(OC)c(CN(Cc3ccccn3)Cc3cc4cc(OC)ccc4nc3OC)cc2c1", "viability at 20 µM": 79.5}, {"smiles": "Clc1nc2ccccc2cc1CN(Cc1ccccn1)Cc1cc2ccccc2nc1Cl", "viability at 20 µM": 90.6}, {"smiles": "COc1nc2cc(C)cc(C)c2cc1CNCc1cccs1", "viability at 20 µM": 87.5}, {"smiles": "COc1ccc2nc(Cl)c(CN(Cc3ccccn3)Cc3cc4cc(OC)ccc4nc3Cl)cc2c1", "viability at 20 µM": 83.8}]}, {"test_system": "Plasmodium falciparum", "experiment": "Antiplasmodial activity against chloroquine-sensitive Plasmodium falciparum 3D7 assessed as parasite growth inhibition", "type": "functional, organism-based", "conditions": "not given", "in_short": "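In vitro growth inhibition of P. falciparum 3D7. IC50 reported in µM, with 20 µM as the highest concentration tested.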", "units": {"IC50": "µM"}, "values": [{"smiles": "COc1nc2cc(C)cc(C)c2cc1CNCc1ccncc1", "IC50": 12}, {"smiles": "COc1ccc2nc(Cl)c(CN(Cc3cccs3)Cc3cc4cc(C)ccc4nc3OC)cc2c1", "IC50": 13.4}, {"smiles": "Cc1ccc2nc(Cl)c(CN(Cc3cccnc3)Cc3cc4c(C)cc(C)cc4nc3Cl)cc2c1", "IC50": 7.6}, {"smiles": "COc1nc2ccccc2cc1CN(Cc1cccnc1)Cc1cc2cc(C)ccc2nc1Cl", "IC50": 9.8}, {"smiles": "COc1ccc2nc(OC)c(CNCc3cccs3)cc2c1", "IC50": "> 20"}, {"smiles": "COc1nc2cc(C)cc(C)c2cc1CN(Cc1cccs1)Cc1cc2cc(C)ccc2nc1Cl", "IC50": "> 20"}, {"smiles": "Fc1ccc2nc(Cl)c(CN(Cc3ccccn3)Cc3cc4cc(F)ccc4nc3Cl)cc2c1", "IC50": 9.8}, {"smiles": "COc1ccc2nc(OC)c(CN(Cc3cccs3)Cc3cc4cc(C)ccc4nc3Cl)cc2c1", "IC50": 0.93}, {"smiles": "COc1nc2ccccc2cc1CN(Cc1ccccn1)Cc1cc2ccccc2nc1OC", "IC50": 3.5}, {"smiles": "COc1nc2ccccc2cc1CNCc1ccccn1", "IC50": 1.4}, {"smiles": "COc1nc2ccc(F)cc2cc1CN(Cc1cccs1)Cc1cc2cc(C)ccc2nc1Cl", "IC50": 11.3}, {"smiles": "COc1nc2ccc(F)cc2cc1CNCc1cccnc1", "IC50": 17.9}, {"smiles": "COc1nc2ccc(Cl)cc2cc1CNCc1cccnc1", "IC50": 16.8}, {"smiles": "COc1nc2cc(C)cc(C)c2cc1CN(Cc1cccnc1)Cc1cc2cc(C)ccc2nc1Cl", "IC50": 12.3}, {"smiles": "COc1nc2ccccc2cc1CNCc1ccncc1", "IC50": 2.1}, {"smiles": "COc1nc2ccc(C)cc2cc1CN(Cc1cccs1)Cc1cc2cc(C)ccc2nc1Cl", "IC50": 12.6}, {"smiles": "COc1nc2ccccc2cc1CN(Cc1ccco1)Cc1cc2cc(C)ccc2nc1Cl", "IC50": 12.8}, {"smiles": "COc1nc2cc(C)cc(C)c2cc1CN(Cc1ccccn1)Cc1cc2c(C)cc(C)cc2nc1OC", "IC50": 2.8}, {"smiles": "COc1nc2ccc(F)cc2cc1CNCc1cccs1", "IC50": "> 20"}, {"smiles": "COc1nc2ccc(C)cc2cc1CN(Cc1ccccn1)Cc1cc2cc(C)ccc2nc1OC", "IC50": "> 20"}, {"smiles": "Clc1nc2ccccc2cc1CNCc1ccncc1", "IC50": 2.3}, {"smiles": "COc1nc2ccccc2cc1CNCc1ccco1", "IC50": "> 20"}, {"smiles": "COc1ccc2nc(Cl)c(CN(Cc3cccs3)Cc3cc4c(C)cc(C)cc4nc3OC)cc2c1", "IC50": "> 20"}, {"smiles": "COc1nc2ccc(C)cc2cc1CNCc1cccnc1", "IC50": 13.4}, {"smiles": "Cc1ccc2nc(Cl)c(CN(Cc3ccccn3)Cc3cc4cc(C)ccc4nc3Cl)cc2c1", "IC50": "> 20"}, {"smiles": "Clc1nc2ccccc2cc1CNCc1ccccn1", "IC50": "> 20"}, {"smiles": "COc1nc2ccc(C)cc2cc1CNCc1cccs1", "IC50": "> 20"}, {"smiles": "COc1nc2cc(C)cc(C)c2cc1CNCc1ccccn1", "IC50": 0.23}, {"smiles": "COc1nc2ccccc2cc1CNCc1cccnc1", "IC50": 13.4}, {"smiles": "COc1ccc2nc(OC)c(CNCc3cccnc3)cc2c1", "IC50": 12.8}, {"smiles": "COc1nc2cc(C)cc(C)c2cc1CNCc1cccnc1", "IC50": "> 20"}, {"smiles": "COc1nc2ccc(F)cc2cc1CN(Cc1cccnc1)Cc1cc2cc(C)ccc2nc1Cl", "IC50": 9.6}, {"smiles": "Oc1ccc2nc(Cl)c(CN(Cc3ccccn3)Cc3cc4cc(O)ccc4nc3Cl)cc2c1", "IC50": 2.5}, {"smiles": "COc1nc2ccccc2cc1CNCc1cccs1", "IC50": "> 20"}, {"smiles": "COc1nc2ccccc2cc1CN(Cc1ccccn1)Cc1cc2ccccc2nc1Cl", "IC50": "> 20"}, {"smiles": "Cc1cc(C)c2cc(CNCc3cccnc3)c(Cl)nc2c1", "IC50": "> 20"}, {"smiles": "COc1ccc2nc(OC)c(CN(Cc3ccccn3)Cc3cc4cc(OC)ccc4nc3OC)cc2c1", "IC50": 3.4}, {"smiles": "Clc1nc2ccccc2cc1CN(Cc1ccccn1)Cc1cc2ccccc2nc1Cl", "IC50": "> 20"}, {"smiles": "COc1nc2cc(C)cc(C)c2cc1CNCc1cccs1", "IC50": "> 20"}, {"smiles": "COc1ccc2nc(Cl)c(CN(Cc3ccccn3)Cc3cc4cc(OC)ccc4nc3Cl)cc2c1", "IC50": "> 20"}]}]}
